# Results of several laboratories.
# Protocols differ between the studies behind these lines.
# Read-out: metabolic stability
# Species: human
SMILES,test system,conditions,half-life [min]
CC(=O)c1c(C)c2cnc(Nc3ccc(C4CCN(CCS(C)(=O)=O)CC4)cn3)nc2n(C2CCCC2)c1=O,liver S9,,85.6
Cc1[nH]c(C)c(S(=O)(=O)Nc2ccc(S(F)(F)(F)(F)F)cc2)c1C(=O)N1CCC(F)(F)C1,liver microsomes,,26.3
O=c1[nH]c2ccccc2n1C1CCN(CCCC(c2ccc(F)cc2)c2ccc(F)cc2)CC1,liver microsomes,100 ng/mL,201
C#Cc1nc(C(=O)N2CCC(NC(=O)c3cnc(-c4ccccc4)s3)(c3nc4ccccc4n3C)CC2)cs1,liver microsomes,,~20
CC(C)CC(=O)OC[C@H]1O[C@@](C#N)(c2ccc3c(N)ncnn23)[C@H](O)[C@@H]1O,hepatocytes,,< 4.36
O=c1c2cc(Cl)c(CO)cc2[nH]c(=S)n1Cc1cncnc1,liver microsomes,"1 µM, pH 7.4",71.8
C[C@]12CC[C@H]3[C@@H](CCC4=CC(=O)CC[C@@]43C)[C@@H]1CC[C@@H]2O,liver microsomes,,21.7
Cc1[nH]c(C)c(S(=O)(=O)Nc2ccc(S(=O)(=O)F)c(Cl)c2)c1C(=O)N1CCC(F)(F)C1,liver microsomes,,22
Cc1ncc2n1-c1ccc(Cl)cc1C(c1ccccc1F)=NC2,hepatocytes,,92.6
CC(c1cncnc1)n1c(=S)[nH]c2ccc(Cl)cc2c1=O (stereo not shown),liver microsomes,"1 µM, pH 7.4",> 186
